Assay type in all cases: cell-based
Assay [1] is described as follows: Inhibition of LPS-induced NF-kappaB activation in mouse RAW264.7 cells transfected with IKKbeta-pSV-b-galactosidase control vector after 20 hrs by secretory alkaline phosphatase assay. In a few lines:
(§1)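 RAW 264.7 cells stably carrying a pNF-κB-SEAP-NPT reporter were transfected by lipofectamine with a constitutively active IKKβ vector plus pSV-β-galactosidase control vector. Cells were treated with samples for 20 h. Culture medium aliquots were heated at 65 °C for 5 min and reacted with 4-methylumbelliferyl phosphate in the dark. SEAP fluorescence was read at ex 360/em 449 nm and normalized to β-galactosidase activity.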

Assay [2] relates to RAW264.7. As to the kind of experiment: Inhibition of LPS-induced NF-kappaB activation in mouse RAW264.7 cells transfected with IKKbeta-pSV-b-galactosidase control vector at 30 uM after 20 hrs by secretory alkaline phosphatase assay. The procedure, abridged: as §1
The subject of assay [3] is RAW264.7. Put plainly: Cytotoxicity against mouse RAW264.7 cells by MTT assay.

For orientation: IC50 means the concentration at which inhibition is half-maximal. A lower IC50 goes with higher potency. By inhibition is commonly meant the percentage by which the read-out fell short of the control. A higher inhibition goes with a strong effect. Consider `CC(C)CCOc1cccc(O)c1C(=O)/C=C/c1ccc(O)cc1`, for which the IC50 was 10 µM in assay [1] and over 30 µM in assay [3]. The inhibition in assay [2] came out at 100%.

Turning to `CCCCCCCCCCCCCCCCCCOc1cccc(O)c1C(=O)/C=C/c1ccc(O)cc1`, the IC50 in assay [1] and in assay [3] was over 30 µM throughout. Besides, the inhibition in assay [2] is 22%.

Consider `O=C(/C=C/c1ccc(O)cc1)c1c(O)cccc1OCC1CCCCC1`, for which the IC50 in assay [1] and in assay [3] was over 30 µM in each case. This compound also displayed an inhibition in assay [2] of 60%.

As to `CCCCCCCCCCCCCCOc1ccc(C(=O)/C=C/c2ccc(O)cc2)c(O)c1`, the results for the IC50 in assay [1] and in assay [3] were 29 µM and over 30 µM, respectively. Further, the inhibition in assay [2] is 50%.

`CCCCCCCCCCCCOc1cccc(O)c1C(O)CCc1ccc(O)cc1` (configuration not stated): the IC50 in assay [1] and in assay [3] was over 30 µM each time. Also, the inhibition in assay [2] worked out at 80%.

As for `CCCCCCCCCCOc1cccc(O)c1C(=O)/C=C/c1cccc(O)c1`, the IC50 in assay [1] and in assay [3] was over 30 µM in each case. In assay [2], the inhibition was 22%.

Consider `O=C(/C=C/c1ccc(O)cc1)c1c(O)cccc1OCc1ccccc1`, for which the IC50 in assay [1] and in assay [3] was over 30 µM in each case. This compound also returned an inhibition in assay [2] of 28%.

As to `CCCCCCCCCCOc1cccc(O)c1C(=O)/C=C/c1ccc(O)c(Cl)c1`, the IC50 in assay [1] is 9.6 µM; in assay [3], over 30 µM. In addition, the inhibition in assay [2] stood at 100%.

With `CCCCCCCCCCOc1cccc(O)c1C(=O)/C=C/c1ccc(OC)cc1`, the IC50 in assay [1] and in assay [3] was over 30 µM each time. The compound further showed an inhibition in assay [2] of 18%.

Consider `CCCCCCCCCCOc1cccc(O)c1C(=O)/C=C/c1cc(OC)c(O)c(OC)c1`, for which the IC50 in assay [1] and in assay [3] was over 30 µM each time. Besides, the inhibition in assay [2] is 53%.

For `CCCCCCCCCCCCCCOc1cccc(O)c1C(=O)/C=C/c1ccc(O)cc1`, the IC50 in assay [1] was 4.2 µM; in assay [3] it was over 30 µM. This compound registered an inhibition in assay [2] of 100%.

For the compound `CCCCCCCCCCCCCCCCOc1cccc(O)c1C(=O)/C=C/c1ccc(O)cc1`, the IC50 in assay [1] and in assay [3] was over 30 µM each time. In addition, the inhibition in assay [2] was 42%.

As for `CCCCCCCCC(CCCCCC)CCOc1cccc(O)c1C(=O)/C=C/c1ccc(O)cc1` (configuration not stated), the IC50 was 9.6 µM in assay [1] and over 30 µM in assay [3]. The inhibition in assay [2] is 100%.

Turning to `CCCCCCCCCCCCOc1cccc(O)c1C(=O)/C=C/c1ccc(O)cc1`, the results for the IC50 in assay [1] and in assay [3] were 9.4 µM and over 30 µM, respectively. This compound also yielded an inhibition in assay [2] of 100%.

As for `CCCCCCCCCCOc1cccc(O)c1C(=O)/C=C/c1ccc(Cl)c(Cl)c1`, the IC50 in assay [1] and in assay [3] was over 30 µM in each case. Besides, the inhibition in assay [2] amounted to 26%.

In the case of `CCCCCCCCCCCCCCOc1cccc(O)c1C(=O)/C=C/c1ccc(OCCCCCCCCCCCCC)cc1`, the IC50 in assay [1] and in assay [3] was over 30 µM in each case. This compound came in with an inhibition in assay [2] of 10%.

As for `CCCCCCCCCCOc1cccc(O)c1C(=O)/C=C/c1ccccc1O`, the IC50 in assay [1] and in assay [3] was over 30 µM throughout. Moreover, the inhibition in assay [2] was determined as 45%.

Regarding `CCCCCCCCCCCCOc1cccc(O)c1C(=O)CCc1ccc(O)cc1`, the IC50 in assay [1] and in assay [3] was over 30 µM throughout. Besides, the inhibition in assay [2] came out at 52%.

`CCCCC/C=C\CCCCOc1cccc(O)c1C(=O)/C=C/c1ccc(O)cc1`: the IC50 in assay [1] and in assay [3] was over 30 µM each time. The inhibition in assay [2] is 8%.

For `CCCCCCOc1cccc(O)c1C(=O)/C=C/c1ccc(O)cc1`, the half-inhibitory concentration (IC50) in assay [1] and in assay [3] was over 30 µM in each case. Moreover, in assay [2], the inhibition turned out to be 15%.

With `CCCCCCCCCCOc1cccc(O)c1C(=O)/C=C/c1ccc(C)cc1`, the IC50 in assay [1] and in assay [3] was over 30 µM throughout. The inhibition in assay [2] was determined as 8%.

Regarding `CCCCCCOc1cccc(O)c1C(=O)/C=C/c1ccc(OCCCCC)cc1`, the IC50 in assay [1] and in assay [3] was over 30 µM each time. Moreover, in assay [2], the inhibition amounted to 17%.

For `CCCCCCCCOc1cccc(O)c1C(=O)/C=C/c1ccc(O)cc1`, the IC50 was 5 µM in assay [1] and over 30 µM in assay [3]. In assay [2], this compound yielded an inhibition of 100%.

For the compound `CCCCCCCCCCOc1cccc(O)c1C(=O)/C=C/c1ccc(O)cc1`, the IC50 in assay [1] was 2.7 µM; in assay [3], over 30 µM. For the same compound, the inhibition in assay [2] is 100%.

The values are drawn from ChEMBL document CHEMBL2040804, “A SAR study on a series of synthetic lipophilic chalcones as inhibitor of transcription factor NF-κB” (Eur J Med Chem, 2012).
